Screens deposited in PubChem BioAssay by Broad Institute.
Shown are actives, neighbours in structure and some others; about 4.3% of the full set was active somewhere.
CAL PDZ FP-1 – inhibitors of human CAL PDZ peptide binding; inhibition, % at 24.9 µM; Q9HD26; actives 0.92% (n = 300,000); purified CAL PDZ, TMR-peptide fluorescence polarization, 1 h;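 active = mean inhibition of at least 30% with at least half of replicates also reaching 30%; inconclusive = no clear call, values can overlap the other calls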;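 also: 0% = DMSO neutral control and 100% = excess unlabeled competitor peptide PRC23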
CAL PDZ FP-2 – blocks peptide binding to human CAL PDZ domain | inhibition, % at 20 µM | actives 0.02% (n = 330,000) | Q9HD26 | purified CAL PDZ, TMR-peptide fluorescence polarization, 1 h;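 active = highest replicate inhibition of at least 40%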;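 also: plate controls were DMSO neutral control wells for no effect and unlabeled competitor peptide control wells for full effect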
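Control set: unlabelled peptide and DMSO controls / Material: purified CerCALP PDZ construct / Timing: 1 h incubation at room temperature before polarization reading / Doses: 20 µM, one dose / Detection: fluorescence polarization (mP)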
Rtt109 Vps75 – inhibitors of Candida albicans Rtt109/Vps75 histone acetyltransferase; Q5AAJ8; purified Rtt109/Vps75, ThioGlo CoA-SH fluorescence, 4 h; inhibition, % at 34.9 µM; actives 0.16% (n = 330,000); AID 540336;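 active = inhibition of at least 50% in every replicate; inconclusive = best replicate reaches 50% inhibition but some replicates fall short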
Target sequence (Q5AAJ8 whole entry, looked up): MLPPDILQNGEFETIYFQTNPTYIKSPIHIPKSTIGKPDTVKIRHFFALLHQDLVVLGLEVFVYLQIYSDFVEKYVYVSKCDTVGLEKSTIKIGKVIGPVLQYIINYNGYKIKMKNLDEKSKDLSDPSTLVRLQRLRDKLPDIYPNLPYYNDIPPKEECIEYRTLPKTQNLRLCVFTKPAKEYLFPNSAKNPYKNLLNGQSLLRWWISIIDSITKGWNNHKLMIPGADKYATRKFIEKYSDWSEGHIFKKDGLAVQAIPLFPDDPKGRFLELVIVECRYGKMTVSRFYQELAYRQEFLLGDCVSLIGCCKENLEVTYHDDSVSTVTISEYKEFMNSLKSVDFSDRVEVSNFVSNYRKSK
DYRK1A inh – blocks rat Dyrk1A kinase activity; Q63470; ADP-Glo luminescence, NFATc1 peptide; inhibition, % at 12.5 µM; actives 0.43% (n = 310,000); AID 504441; in the data active = inhibition above about 50%;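 also: plate controls were vehicle with enzyme for no effect and no enzyme for full effect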
ALR inh – inhibitors of human sulfhydryl oxidase ALR. inhibition, % (no concentration beside the values). purified ALR, DTT oxidation, H2O2 HRP-luminol luminescence. actives 3.8% (n = 290,000). AID 485317;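 active = mean replicate inhibition above about 79%, with every replicate also reaching it, limit read from the data; inconclusive = only one of the two criteria met; inactive = mean below limit and not every replicate reaching it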
Target sequence (P55789 whole entry, looked up): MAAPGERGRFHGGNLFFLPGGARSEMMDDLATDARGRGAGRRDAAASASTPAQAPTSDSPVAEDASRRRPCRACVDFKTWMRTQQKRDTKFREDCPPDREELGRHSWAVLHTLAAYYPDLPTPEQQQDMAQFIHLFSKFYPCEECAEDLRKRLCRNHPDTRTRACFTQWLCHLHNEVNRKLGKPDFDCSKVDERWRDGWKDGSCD
An asterisk follows results filed as active; ? = inconclusive; / = no result shown.

SMILES | CAL PDZ FP-1 | CAL PDZ FP-2 | Rtt109 Vps75 | DYRK1A inh | ALR inh
CCOC(=O)c1c(CN2CCN(C)CC2)n(-c2ccccc2)c2cc(Br)c(O)cc12 | -3 | -2 | 3 | -7 | 79*
Cn1cc(/C=C(\NC(=O)c2ccccc2Cl)C(=O)NCCCn2ccnc2)c2ccccc21 | 0 | -3 | 10 | 0 | 8
Cc1ccc(OCCCCN2CCc3ccccc3C2)cc1 | -2 | 0 | -3 | 0 | -3
Cc1csc(=O)n1CCC(=O)OC(C)C(=O)Nc1ccc(N2CCOCC2)cc1 (stereo not drawn) | 6 | 0 | -7 | / | 18
O=C(CCN1C(=O)/C(=C/c2ccccc2Cl)SC1=S)Nc1ccccc1C(=O)O | -5 | 0 | 5 | 0 | 98*
CCn1c(C)nc2cc(N)ccc21 | 0 | 1 | 22 | 16 | 98*
CCN1CCCc2cc(CN(CCN3CCOCC3)C(=S)Nc3cccc(C)c3)ccc21 | 53* | -1 | 5 | -2 | 95*
CC1CCN(c2ccc3nnc(CCC(=O)N4CCN(c5ccccc5F)CC4)n3n2)CC1 | -3 | -3 | 20 | 0 | 0
CC(C)(C)OC(=O)CNC(=O)c1[nH]cnc1C(=O)NC(c1ccccc1)c1ccccc1 | 2 | -4 | -5 | / | /
CNC(=O)c1csc(-c2ccc(C)cc2)n1 | -1 | -2 | 17 | 32 | 99*
CCN1CCCc2cc(CN(CCN3CCOCC3)C(=S)Nc3ccccc3C)ccc21 | 17 | 0 | -1 | -8 | 99*
Nc1ccc(N=Nc2ccccc2)cc1[N+](=O)[O-] | -1 | 0 | 5 | 2 | /
Nc1cccc(C(=O)Nc2ccco2)c1 | -1 | -1 | 5 | -9 | 98*
Cc1ccc(C)n1Cc1ccccc1Cl | / | -1 | 1 | -3 | -2
COc1cc(/C=N/N2CCCCC2)cc(OC)c1O | -1 | 0 | -15 | -4 | 99*
O=C(NC1CCCCC1)C(=S)NCCc1ccccc1 | 43* | -2 | -5 | -11 | -18
CN(C)/C=C(\C#N)C(=O)Nc1ccc(O)cc1F | -6 | 0 | 3 | 1 | 99*
Cc1cccc(N2CCC(N3CCN(C4CCCCC4)C(CCO)C3)CC2)c1C (stereo not drawn) | -3 | -2 | 1 | -3 | 28
COc1ccc(OCC(O)CNC(=O)c2sccc2Cl)cc1 (stereo not drawn) | 3 | 0 | -9 | -1 | -12
S=c1[nH]nc(COc2ccc(Cl)cc2)n1-c1ccc(Cl)cc1 | / | 0 | -17 | -6 | 85*
O=C(Nc1ccccc1)c1sc(Cl)nc1-c1ccccc1 | 8 | 0 | -2 | -9 | 94*
CCC(=O)Oc1ccc(C2NC(=O)c3ccccc3O2)cc1OC (stereo not drawn) | 1 | 1 | -6 | -2 | 6
Cc1cnc(CN(C)C(=O)C2CCC(=O)N(CCc3ccccc3)C2)[nH]1 (stereo not drawn) | -2 | 0 | 15 | 1 | -1
C/C(=N\Nc1nc(C)cc(-c2ccccc2)n1)c1ccc(O)cc1 | 0 | 0 | 2 | 8 | 96*
Nc1c(C(=O)NCc2cccnc2)sc(=S)n1-c1ccccc1 | -1 | -1 | / | 0 | 41
SMILES | CAL PDZ FP-1 | CAL PDZ FP-2 | Rtt109 Vps75 | DYRK1A inh | ALR inh
COc1ccc(NS(=O)(=O)c2ccc(O)c(NS(=O)(=O)c3ccc(NC(C)=O)cc3)c2)cc1 | -4 | -1 | 5 | -3 | 57
CCSC1=N/C(=C\c2ccccc2)C(=O)N1 | 61* | 0 | 24 | 28 | 9
O=C(Nc1ccccc1N1CCCCC1)c1cnccn1 | 1 | 0 | 6 | 8 | 97*
CC1C(=O)C(C)C(c2ccccc2F)NC1c1ccccc1F (stereo not drawn) | 0 | 0 | / | 3 | 3
O=C(O)c1ccc(N=NNc2cccc([N+](=O)[O-])c2)cc1 | 6 | 0 | 22 | 16 | /
O=C(O)c1ccccc1-c1c2cc(I)c(=O)c(I)c-2oc2c(I)c(O)c(I)cc12 | -82 | 10 | 1 | 22 | 82*
S=c1[nH]nc(CCc2ccccc2)n1-c1ccccc1 | -3 | 0 | -11 | 6 | -3
O=[N+]([O-])c1ccccc1OCCNCc1ccccc1 | 2 | 0 | -10 | 8 | /
CN(C)c1ccc(NC(=O)C[n+]2ccccc2)cc1 | -2 | 0 | 1 | -2 | 99*
Cc1cc(NC(=O)Nc2cccc(C)c2C)no1 | -1 | -2 | -1 | -3 | 99*
CC1Cc2nc(SCC(=O)OCc3ccccc3)n(C)c(=O)c2S1 (stereo not drawn) | 2 | 0 | 5 | 5 | 99*
O=C(COC(=O)C1CC(=O)N(C2CCCCC2)C1)c1ccc(F)cc1 (stereo not drawn) | -3 | 0 | 1 | 2 | /
CN1C(=O)c2ccccc2C(C(=O)O)C1c1cn(C)c2ccccc12 (stereo not drawn) | 41* | / | -1 | 6 | 4
CC1(C)C(=O)NCCN1C(=O)CC1C(=O)NCCN1Cc1cccc(C(F)(F)F)c1 (stereo not drawn) | -4 | -2 | 8 | -2 | -35
COc1ccc(OC)c(NC(=O)CCC(=O)Oc2ccc(C)cc2)c1 | -1 | -1 | 6 | / | /
COc1ccc(/C=N/Nc2snc(SC)c2C#N)cc1OC | -2 | 0 | 26 | -3 | 8
Cc1ccc(NC(=O)c2ccc(NS(=O)(=O)c3cccc4cccnc34)cc2)cc1 | -2 | -1 | 10 | 2 | -2
CSc1ccc(S(=O)(=O)N2CCC(C(=O)NCCN3CCOCC3)CC2)cc1 | 0 | -1 | 0 | 3 | 47
Cc1ccc(C)c(-n2c(-c3csc(C)c3)n[nH]c2=S)c1 | -2 | -1 | -10 | 5 | 30
CCC(C(=O)Nc1ccc2[nH]ncc2c1)c1ccccc1 (stereo not drawn) | -3 | / | 2 | 26 | -55
COc1ccc(C(=O)CSc2ccc(-c3ccco3)nn2)cc1 | -4 | -2 | -9 | 6 | ?
O=C(O)c1cccc(N2C(=O)c3cccc(Oc4ccc(Cl)cc4)c3C2=O)c1 | -7 | -2 | 3 | -3 | 42
COc1ccccc1CCC(=O)NNC(=O)c1ccc(Br)cc1 | 4 | -2 | -17 | -3 | /
CCOc1ccc(CCNC(=O)c2ccc(OCc3c(C)noc3C)cc2)cc1OCC | -6 | -2 | 0 | 9 | 0
C=CCN(CC=C)C(=O)C1CCN(S(=O)(=O)c2ccc(N3CCCC3=O)cc2)CC1 | -5 | -2 | 22 | 0 | -13
Oc1cccc(N2Cc3ccccc3C2)c1 | -4 | 0 | -21 | 2 | -26
Cc1cc(C)c(S(=O)(=O)Nc2ccc(OCC(=O)O)cc2)c(C)c1 | 43* | -1 | -15 | -17 | 0
COc1cccc(NC(=O)C(NC2CCCC2)c2ccccc2)c1 (stereo not drawn) | -3 | 0 | 8 | -3 | 25
O=C(CNc1ccccc1F)N/N=C/C1CC=CCC1 (stereo not drawn) | 58* | -2 | 9 | / | /
